This series is described as follows: Toxicity liver stage against HepG2, at 10uM. It counts as cell-based. Set-up: test concentration 10 uM, cell line HepG2-A16-CD81EGFP. To be noted: human, HepG2-A16-CD81EGFP cells; read-out: INHIBITION
A digest of the protocol:
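Uninfected HepG2-A16-CD81EGFP cells, 3 × 10^3 per well, 1536-well, plated on prespotted compound at 10 μM final, parasite-free screening media added to match infected plates; puromycin 10 μM positive, DMSO 0.5% negative; run in parallel with 48 h PbLuc assay at 37 °C, 5% CO2; viability by CellTiter-Glo luminescence, normalized to controls.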

Consider `CCn1c(CN2CCOC(Cn3cncn3)C2)nc2c(F)cccc21` (stereo not given), for which the cytotoxicity at 10 µM was -5.42%.
The value for `CN(C)S(=O)(=O)c1ccc(CN2CCC(C(N)=O)CC2)o1` was 0.214%.
Regarding `O=c1cc2c(nn1CN1CCC(c3ccccc3)CC1)CCC2`, the cytotoxicity at 10 µM is -8.49%.
The value for `O=C(Cc1cn2ccsc2n1)N1CCCC(n2ccnc2)C1` (stereo not given) was -8.22%.
The value for `CC(=O)N1CCc2nc(-c3ccccc3)nc(NC(C)C)c2CC1` was -119%.
For `CCc1ccc(C(=O)N2CCCC2c2nnc3n2CCCCC3)o1` (stereo not given), the cytotoxicity at 10 µM stood at 10.9%.
Under `O=C(NCCc1cc(N2CCOCC2)nc(N2CCCC2)n1)C1CC1` stands 6.8%.
Under `O=C(Cn1nc(Br)nc1Br)N1CCCC1` stands 5.38%; under `CN1CCCC(CCC(=O)N2CCc3c(nc(CC4CC4)[nH]c3=O)C2)C1` (stereo not given), -8.61%.
`CCNC(=O)NCc1cnn(-c2ccc(F)cc2F)c1`: the cytotoxicity at 10 µM is -6.52%.
In the case of `Cc1cc(C(=O)N2CCCN(Cc3cnn(C)c3)CC2)no1`, the cytotoxicity at 10 µM was -2.92%.
The value for `O=C(Nc1ccc(-c2ccccc2)cn1)C1CCCN1C(=O)C1CC1` (stereo not given) was -1.6%.
Under `Cc1[nH]nc(CCC(=O)N2CCCC(OCc3cccnc3)C2)c1C` (stereo not given) stands -5.07%; under `CN(C)C(C(=O)NCC1(C)COC1)c1cccc(F)c1` (stereo not given), -6.41%.
As to `CCNC(=O)NC1CN(Cc2ccccc2N(C)C)C[C@@H]1OC` (stereo not given in full), the cytotoxicity at 10 µM is -8.11%.
Under `CCc1nc2n(n1)CCCC2NC(=O)Nc1cccc(F)c1F` (stereo not given) stands 2.39%; under `Cc1noc(-c2cccnc2N(C)Cc2cscn2)n1`, -4.23%; under `CCS(=O)(=O)Nc1cnn(Cc2cccc(C)c2)c1`, 0.724%.
The value for `CN(C)C1CCN(C(=O)C2SCCc3ccccc32)CC1` (stereo not given) was -4.67%; that for `Cc1n[nH]c(C(=O)NCc2ccnc(OCC(F)(F)F)c2)c1Br` was 5.67%; that for `CC(C)C(C)(C#N)NC(=O)Cn1nnc(-c2cc3ccccc3o2)n1` (stereo not given) was 5.76%.
Under `CC1CN(CC(=O)NC(C2CC2)C2CC2)CCN1Cc1nccn1C` (stereo not given) stands -6.48%; under `COc1ccc(CC(=O)Nc2c(C)nc(N3CCCC3)nc2C)cc1`, 2.05%.
Turning to `Cc1ccc(CN2CCN(c3ccc(F)cn3)CC2=O)cc1C`, the cytotoxicity at 10 µM was -4.4%.
Under `O=C(C1CCN(c2ncnc3cccc(F)c23)CC1)N1CCCC1` stands 3.76%; under `Cn1cc(CN2CCCC3(CCCCN3S(C)(=O)=O)C2)cn1` (stereo not given), -76.3%; under `Cc1ccc(S(=O)(=O)N2CCN(CCC#N)CC2)s1`, -10.8%.
The value for `O=C1CC(N(C(=O)c2ccc3[nH]c4c(c3c2)CCCC4)C2CC2)C(=O)N1` (stereo not given) was -3.79%; that for `Cc1c(CN2C[C@H](O)[C@@H](N3CCOCC3)C2)[nH]c2ccc(F)cc12` was 5.86%; that for `Fc1ccccc1CN1C[C@@H](OCc2ccncc2)[C@H]2OCCC[C@H]21` was -4.81%.
As for `NC(=O)CN1CCC(c2noc3cc(F)ccc23)CC1`, the cytotoxicity at 10 µM is 5.47%.
Under `O=C(NC1CC1)[C@@H]1CCO[C@@H]2CCN(Cc3ccsc3)C[C@H]21` stands 4.4%; under `CC(C)N(C)CC(=O)NCCc1nc(C(F)(F)F)cs1`, 5.07%; under `Cc1nc2c(c(=O)[nH]1)CCN(C(=O)c1cccc3nccnc13)C2`, -16.8%.
Under `CC(C)CS(=O)(=O)NC(=O)c1ccc2c(c1)ncn2C` stands -9.94%; under `Cc1ccc(-c2ccc(C(=O)NCCS(N)(=O)=O)c(F)c2)cc1`, 11.3%.
The value for `Cc1ccc2nnc(C(=O)NCC3CCCC3)nc2c1` was 6.47%.
As to `Cn1ccnc1CN1CCCN(C(=O)c2cccc(CC#N)c2)CC1`, the cytotoxicity at 10 µM was -2.13%.
As to `CCc1noc(CN(CCC2CCCCC2)CC(N)=O)n1`, the cytotoxicity at 10 µM amounted to 5.76%.
Regarding `COc1ccc(C(=O)N2C[C@@H](C)[C@@](C)(O)C2)cc1N1CCOCC1`, the cytotoxicity at 10 µM came out at 11.3%.
Under `COc1ccccc1CNCCc1cccc(C(N)=O)c1` stands 3.65%; under `CN(CCc1ccccn1)[C@@H]1CCN(c2cccc(C#N)n2)C[C@H]1O`, -13.9%; under `CCN1CCN(C2CCN(Cc3nc(-c4ccoc4)no3)CC2)C1=O`, -7.39%.
The value for `CN(Cc1ncc(C(C)(C)C)o1)C1CCCN(c2cccnn2)C1` (stereo not given) was -16.1%.
The value for `CCN1CCN(C(=O)c2ccc3c(c2)CCCN3)[C@H]2CS(=O)(=O)C[C@H]21` was -57.8%; that for `CCc1ccccc1NC(=O)NCc1nnc(SC)n1C` was 3.73%; that for `Cc1c(NC(C)C(C)C)cccc1C(=O)NCc1nnc(C)n1C` (stereo not given) was 6.45%.
As for `CCN(Cc1ccncc1)C(=O)c1cn(CC2CCCNC2)nn1` (stereo not given), the cytotoxicity at 10 µM worked out at 5.35%.
The value for `CC(NC(=O)CCc1cccc(OC2CCCC2)c1)c1nncn1C` (stereo not given) was 7.2%; that for `COc1c(C2CCCN2c2ncnc3c2cnn3C)c(C)nn1C` (stereo not given) was 1.95%.
The value for `COCCC(=O)NCc1ccc(-c2ncncc2C(=O)N(C)C)cc1` was 4.45%.
The value for `CCOCC1CCN(C(=O)C(c2c(F)cccc2F)N(C)C)CC1` (stereo not given) was -3.12%; that for `O=C(NCCn1ccnc1)c1csc(Br)c1` was 13%; that for `c1cnc(NCc2n[nH]c3c2CCN(Cc2cccnc2)C3)nc1` was -7.15%.
As for `CCc1nc(CNC2CCN(S(C)(=O)=O)CC2)cs1`, the cytotoxicity at 10 µM came to 0.684%.
The value for `COC(=O)CC1CCN(C(=O)c2ccc(C)cc2)CC1` was 4.99%; that for `Cn1ccc(C(=O)NCc2ccc(N3CCCCCC3)nc2)cc1=O` was -3.18%.
Under `COc1c(C2CCCN2C(=O)c2ccnc(C)n2)c(C)nn1C` (stereo not given) stands -12%; under `CCn1c(C)cc(C(=O)NCc2cccc(NS(C)(=O)=O)c2)c1C`, -2.6%; under `N#Cc1ccccc1NC(=O)c1ccc2c(c1)OCO2`, -10.4%.
The value for `O=C(O)c1cc(S(=O)(=O)N2CCOc3ccccc32)ccc1Br` was -3.39%.
With `CCC(CO)N(Cc1cccnc1)C(=O)c1ccoc1C` (stereo not given), the cytotoxicity at 10 µM was -0.0979%.
The value for `COc1ccc(CN(Cc2cncn2C)CC2CCCO2)cc1OC` (stereo not given) was -3.06%; that for `CC(C)CN(CC(F)(F)F)S(=O)(=O)c1cc(C(N)=O)n(C)c1` was -3.22%; that for `Cc1noc(C)c1S(=O)(=O)NC(=O)COc1ccc2c(c1)CCC2` was -3.07%.
For the compound `COc1ccc(CN2C[C@@H](N(C)Cc3ccco3)[C@H]3OCCC[C@H]32)cc1`, the cytotoxicity at 10 µM was 1.18%.
Under `CN1[C@H](CN2CCCC2)C[C@@H]2CN(C(=O)c3cnccn3)CC[C@@H]21` stands 10.6%; under `CCn1nc2c(cc1=O)CN(CCCOc1ccc(C#N)cc1)CC2`, 14%.
As to `O=C(Cn1cc(I)cn1)N1CCOCC1`, the cytotoxicity at 10 µM was -10.2%.
The value for `Cc1nn(CC(=O)N2CCN(c3ccc(F)cc3)CC2)c(C)c1Cl` was 6.87%.
Take `CC(C)Cc1cc(C(=O)NCC2CCN(c3ccccc3F)C2)on1` (stereo not given): the cytotoxicity at 10 µM came out at 0.075%.
The value for `Cc1nnc(CN2CCCC(c3noc(C4CC4)n3)C2)o1` (stereo not given) was -16%; that for `Cc1ccc(N2CCC3(CCN(Cc4ccccn4)CC3)CC2)nn1` was 7.37%.
Under `CO[C@@H]1CC[C@@H](NS(=O)(=O)c2cn(C)nc2C)[C@H]1O` stands -3.11%; under `Cc1noc(C2(C)CCN(C(=O)C(C)C)CC2)n1`, -5.14%.
The value for `CNS(=O)(=O)c1ccc(C(=O)Nc2ccc3c(c2)C(=O)NC3)cc1` was -8.04%; that for `Cc1nc(N2CCC(CN3CCCC3)CC2)c2cnn(C)c2n1` was 8.39%.
`CNS(=O)(=O)c1ccc(CN2CCC(c3ccncc3)CC2)cc1`: the cytotoxicity at 10 µM is 10%.
Under `Cc1cnn(CC2CN(CC(=O)N(C)c3nccs3)CCO2)c1` (stereo not given) stands 0.385%; under `COc1ccc(OC)c(CNC(=O)N2CCC(n3cncn3)CC2)c1`, 2.46%; under `CC(=O)N1CCC(N[C@@H]2CO[C@H](CNC(=O)c3cccs3)[C@H]2O)CC1`, 1.96%.
Under `Cc1cc(CNC(=O)Cc2cccs2)ccc1S(C)(=O)=O` stands -2.74%.
The value for `Cc1nc(N(C)C)nc2c1COCC21CCN(C(=O)C2CC2)C1` (stereo not given) was 4.27%; that for `Nc1ncnc2c1ncn2[C@H]1CCN(Cc2ccsc2)CC[C@@H]1O` was -4.25%.
`Cc1nc(N2CCN(C(=O)c3ccccc3)CC2)c2cnn(C)c2n1`: the cytotoxicity at 10 µM was -11.5%.
The value for `Cc1cccc(Nc2nccnc2C2CCCN2CC(=O)N(C)C)n1` (stereo not given) was -5.28%; that for `Cc1cc(=O)n2nc(Oc3cc(Cl)cc(Cl)c3)sc2n1` was 16.8%.
Under `CC(=O)c1cccc(S(=O)(=O)N2CSCC2C(=O)NCC(F)(F)F)c1` (stereo not given) stands 3.78%.
Take `CN(C)CCNC(=O)c1ccccc1NC(=O)c1cc(Cl)ccc1Cl`: the cytotoxicity at 10 µM was -1.02%.
Under `CC1CCN(CCCNC(=O)NC(C)c2nncn2C)CC1` (stereo not given) stands -11.6%.
The value for `COCC(=O)NC1CC2(CCN(CCF)CC2)Oc2ccccc21` (stereo not given) was -0.864%; that for `CC(C)Nc1nc2c(cc1C(=O)NCC1CC1)CCN(S(C)(=O)=O)CC2` was -1.48%; that for `FC(F)(F)Cc1noc(CN2CCCC2c2noc(C3CC3)n2)n1` (stereo not given) was -2.7%.
Under `CN1CCCN(CC(=O)N2CCc3[nH]c(-c4ccccc4)nc3C2)CC1` stands -0.0342%; under `CN(Cc1ccc(-n2cccn2)cc1)CC1CCCN1c1cccnn1` (stereo not given), -3.98%.

The values are drawn from ChEMBL document CHEMBL4513216, “Probing the Open Global Health Chemical Diversity Library for Multistage-Active Starting Points for Next-Generation Antimalarials” (ACS Infect Dis, 2020).
